Data published in ChEMBL document CHEMBL5346966, “Discovery and Characterization of PROTACs Targeting Tissue Transglutaminase (TG2)” (J Med Chem, 2023).
Active and inactive are the calls of the source. The rule behind the calls is not given here.

Assays:
SK-OV-3 [1] = assay: Inhibition of cell migration in human SK-OV-3 cells at 10 uM incubated for 18 hrs by crystal violet staining based transwell migration assay; format: functional
Procedure, shortened: (§1)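 Transwell migration through 8 μm pores: 15,000 OVCAR5 or SKOV3 cells in serum-free medium with compound or control in upper chamber, 10% serum below. After 18 h, migrated cells fixed in 4% PFA, stained with crystal violet and counted at 40×. n = 3.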

[2] = target: T1, Protein-glutamine gamma-glutamyltransferase (Homo sapiens) (UniProt P21980); assay: Induction of TG2 degradation in human OVCAR-5 cells assessed as reduction in TG2 level at 10 uM incubated for 6 hrs in presence of VHL-L by Western blot analysis; format: cell-based
T1 sequence (whole entry): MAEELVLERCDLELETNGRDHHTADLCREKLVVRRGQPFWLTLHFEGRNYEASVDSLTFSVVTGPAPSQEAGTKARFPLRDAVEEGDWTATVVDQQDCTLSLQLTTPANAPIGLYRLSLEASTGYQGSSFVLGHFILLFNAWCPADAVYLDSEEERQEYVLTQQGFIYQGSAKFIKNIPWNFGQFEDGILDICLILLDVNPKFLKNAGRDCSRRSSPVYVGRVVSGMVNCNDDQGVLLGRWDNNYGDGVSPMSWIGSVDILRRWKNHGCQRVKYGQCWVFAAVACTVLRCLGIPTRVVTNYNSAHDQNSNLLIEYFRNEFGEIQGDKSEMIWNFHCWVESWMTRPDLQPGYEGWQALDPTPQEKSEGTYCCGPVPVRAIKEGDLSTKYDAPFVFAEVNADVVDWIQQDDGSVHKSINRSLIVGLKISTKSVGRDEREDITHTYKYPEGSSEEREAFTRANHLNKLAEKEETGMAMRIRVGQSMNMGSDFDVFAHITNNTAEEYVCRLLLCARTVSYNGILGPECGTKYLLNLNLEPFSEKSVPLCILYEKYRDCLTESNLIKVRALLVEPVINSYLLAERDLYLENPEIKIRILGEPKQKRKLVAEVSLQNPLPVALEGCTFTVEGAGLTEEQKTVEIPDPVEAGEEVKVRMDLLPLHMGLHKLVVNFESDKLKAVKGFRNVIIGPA
Procedure, shortened: (§2)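 OVCAR5 or SKOV3 cells treated for 6 h with compound at 10 μM plus 10 μM VHL ligand as competitor. TG2 measured by western blot with densitometry against control. n = 3.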

[3] = target: T1, Protein-glutamine gamma-glutamyltransferase (Homo sapiens); assay: Induction of TG2 degradation in human SK-OV-3 cells assessed as reduction of TG2 level treated every 6 to 8 hrs for 24 hrs by Western blot analysis; format: cell-based; settings: dose 1-10 µM
Procedure, shortened: (§3)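 OVCAR5 or SKOV3 cells given compound at 1 or 10 μM, redosed every 6–8 h over 24 h. TG2 measured at 24 h by western blot of RIPA lysates.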

[4] = target: T1, Protein-glutamine gamma-glutamyltransferase (Homo sapiens); assay: Induction of TG2 degradation in human OVCAR-5 cells assessed as reduction of TG2 level treated every 6 to 8 hrs for 24 hrs by Western blot analysis; format: cell-based; settings: dose 1-10 µM; procedure, shortened: as §3
OVCAR-5 [5] = assay: Inhibition of cell adhesion to fibronectin in human OVCAR-5 cells at 10 uM incubated for 6 hrs by CCK-8 assay; format: functional, cell-based
Procedure, shortened: (§4)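 Wells coated for 1 h with 10 μg/mL fibronectin in PBS. After PBS wash, attached cells counted by CCK-8 absorbance at […]. n = 3.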

[6] = target: T1, Protein-glutamine gamma-glutamyltransferase (Homo sapiens); assay: Induction of TG2 degradation in human SK-OV-3 cells assessed as reduction of TG2 level at 1 to 10 uM measured after 12 hrs by Western blot analysis; format: cell-based; settings: dose 1-10 µM, time 24.0 hrs, in the assay text read “24 hrs” for “12 hrs”
Procedure, shortened: (§5)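 SKOV3 cells treated with 0.1, 0.3, 1, 3, 10 or 30 μM for 0, 2, 6, 12 and 24 h. TG2 measured by western blot of RIPA lysates with GAPDH reprobe after stripping, followed by densitometry. n = 3 experimental replicates.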

[7] = target: T1, Protein-glutamine gamma-glutamyltransferase (Homo sapiens); assay: Induction of TG2 degradation in human SK-OV-3 cells assessed as reduction in TG2 level at 10 uM incubated for 6 hrs in presence of VHL-L by Western blot analysis; format: cell-based; procedure, shortened: as §2
[8] = target: T1, Protein-glutamine gamma-glutamyltransferase (Homo sapiens); assay: Induction of TG2 degradation in human OVCAR-5 cells assessed as reduction in TG2 level at 0.1 to 10 uM measured after 24 hrs by Western blot analysis; format: cell-based; settings: dose 0.1-10 µM
Procedure, shortened: (§6)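 Cells on 6 cm dishes treated for 6 or 24 h; OVCAR5 at 0.1, 1 and 10 μM, SKOV3 at 1 and 10 μM; DMSO control. RIPA lysates quantified by Bradford, then western blot with anti-TG2 and GAPDH antibodies (1:1000, overnight 4 °C). Bands quantified by densitometry; n = 3.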

[9] = target: T1, Protein-glutamine gamma-glutamyltransferase (Homo sapiens); assay: Induction of TG2 degradation in human SK-OV-3 cells assessed as reduction in TG2 level measured within 6 hrs by Western blot analysis; format: cell-based; settings: dose 0.1-10 µM
SK-OV-3 [10] = assay: Cytotoxicity against human SK-OV-3 cells assessed as cell death at 0.1 to 30 uM treated every 6 to 8 hrs for 5 days by CCK-8 assay; format: functional, cell-based; settings: dose 0.1-30 µM, time 5.0 day
Procedure, shortened: (§7)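 OVCAR5 and SKOV3 cells in 96-well plates given compound at 0.1, 0.3, 1, 3, 10 or 30 μM, redosed every 6–8 h over 5 days. Viable cells measured by CCK-8 absorbance at […]. n = 3.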

[11] = target: T1, Protein-glutamine gamma-glutamyltransferase (Homo sapiens); assay: Induction of TG2 degradation in human SK-OV-3 cells assessed as reduction in TG2 level at 0.1 to 10 uM measured after 24 hrs by Western blot analysis; format: cell-based; settings: dose 0.1-10 µM
OVCAR-5 [12] = assay: Inhibition of cell migration in human OVCAR-5 cells at 10 uM incubated for 18 hrs by crystal violet staining based wound healing assay; format: functional
[13] = target: T1, Protein-glutamine gamma-glutamyltransferase (Homo sapiens); assay: Induction of TG2 degradation in human SK-OV-3 cells assessed as reduction in TG2 level measured after 2 to 12 hrs by Western blot analysis; format: cell-based; settings: dose 0.1-30 µM, time 2-12 hrs; procedure, shortened: as §5
[14] = target: T1, Protein-glutamine gamma-glutamyltransferase (Homo sapiens); assay: Induction of TG2 degradation in human OVCAR-5 cells assessed as reduction in TG2 level measured within 6 hrs by Western blot analysis; format: cell-based; settings: dose 0.1-10 µM
[15] = target: T1, Protein-glutamine gamma-glutamyltransferase (Homo sapiens); assay: Induction of TG2 degradation in human OVCAR-5 cells assessed as reduction in TG2 level at 10 uM incubated for 6 hrs followed by MG132 addition and measured after 8 hrs by Western blot analysis; format: cell-based; settings: time 14.0 hrs
Procedure, shortened: (§8)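 Proteasome dependence checked in OVCAR5 or SKOV3 cells: compound at 10 μM for 6 h, with MG132 at 20 μM for 8 h. TG2 measured by western blot, and band intensity expressed relative to DMSO control. n = 3.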

[16] = target: T1, Protein-glutamine gamma-glutamyltransferase (Homo sapiens); assay: Induction of TG2 degradation in human SK-OV-3 cells assessed as reduction in TG2 level at 0.1 to 30 uM by Western blot analysis; format: cell-based; settings: dose 0.1-30 µM, time 2-12 hrs, TDE = time-dependent effect; procedure, shortened: as §5
[17] = target: T1, Protein-glutamine gamma-glutamyltransferase (Homo sapiens); assay: Induction of TG2 degradation in human SK-OV-3 cells assessed as maximal degradation at 10 to 30 uM measured after 6 hrs by Western blot analysis; format: cell-based; settings: dose 10-30 µM; procedure, shortened: as §5
OVCAR-5 [18] = assay: Inhibition of cell migration in human OVCAR-5 cells at 10 uM incubated for 18 hrs by crystal violet staining based transwell migration assay; format: functional; procedure, shortened: as §1
[19] = target: T1, Protein-glutamine gamma-glutamyltransferase (Homo sapiens); assay: Induction of TG2 degradation in human OVCAR-5 cells assessed as reduction of TG2 level at 1 to 10 uM measured after 24 hrs by Western blot analysis; settings: dose 1-10 µM
OVCAR-5 [20] = assay: Cytotoxicity against human OVCAR-5 cells assessed as cell death at 0.1 to 30 uM treated every 6 to 8 hrs for 5 days; format: functional, cell-based; settings: dose 0.1-30 µM, time 5.0 day; procedure, shortened: as §7
SK-OV-3 [21] = assay: Inhibition of cell migration in human SK-OV-3 cells at 10 uM incubated for 18 hrs by crystal violet staining based wound healing assay; format: functional
[22] = target: T1, Protein-glutamine gamma-glutamyltransferase (Homo sapiens); assay: Induction of TG2 degradation in human SK-OV-3 cells assessed as reduction of TG2 level at 10 uM incubated for 6 hrs followed by MG132 addition and measured after 8 hrs by Western blot analysis; format: cell-based; settings: time 14.0 hrs; procedure, shortened: as §8
[23] = target: T1, Protein-glutamine gamma-glutamyltransferase (Homo sapiens); assay: Potency index, ratio of MT4 KD to test compound KD for binding affinity to TG2 (unknown origin) assessed as dissociation constant at 30 degree C by isothermal titration calorimetry
SK-OV-3 [24] = assay: Inhibition of cell adhesion to fibronectin in human SK-OV-3 cells at 10 uM incubated for 6 hrs by CCK-8 assay; format: functional, cell-based; procedure, shortened: as §4
[25] = target: T1, Protein-glutamine gamma-glutamyltransferase (Homo sapiens); assay: Induction of TG2 degradation in human SK-OV-3 cells assessed as reduction in TG2 level at 0.1 to 10 uM measured after 6 hrs by Western blot analysis; format: cell-based; settings: dose 0.1-10 µM
[26] = target: T1, Protein-glutamine gamma-glutamyltransferase (Homo sapiens); assay: Induction of TG2 degradation in human OVCAR-5 cells assessed as reduction in TG2 level at 0.1 to 10 uM measured after 6 hrs by Western blot analysis; format: cell-based; settings: dose 0.1-10 µM; procedure, shortened: as §6
[27] = target: T2, Protein-glutamine gamma-glutamyltransferase (Homo sapiens, UniProt P21980); assay: Binding affinity to TG2 (unknown origin) assessed as dissociation constant at 30 degree C by isothermal titration calorimetry
T2 sequence (P21980 whole entry): T1 sequence (whole entry)

Row | Activity [2] | Activity [3] | Activity [4] | Activity [6] | Activity [7] | Activity [8] | Activity [9] | Activity [11] | Activity [13] | Activity [14] | Activity [15] | Activity [16] | Activity [17] | Structure (SMILES) | inhibition (SK-OV-3 [1]) | inhibition (OVCAR-5 [5]) | Activity (SK-OV-3 [10]) | inhibition (OVCAR-5 [12]) | inhibition (OVCAR-5 [18]) | inhibition (SK-OV-3 [21]) | inhibition (SK-OV-3 [24]) | also measured
1 | inactive | Active | Active | inactive | inactive | inactive | Dose-Dependent Effect | inactive | Dose-Dependent Effect | Dose-Dependent Effect | inactive | Tde | Active | Cc1cc(N(C)CCOCCOCCOCCOCCOCCC(=O)N[C@H](C(=O)N2C[C@H](O)C[C@H]2C(=O)NCc2ccc(-c3scnc3C)cc2)C(C)(C)C)nc(Nc2ccc(NC(=O)Cc3ccccc3)cc2)n1 | Active | Active | inactive | Active | Active | Active | Active | Activity [19]: inactive; Activity (OVCAR-5 [20]): inactive; Activity [22]: inactive; Ratio [23]: 8.8
2 | – | – | – | – | – | – | – | – | – | – | – | – | – | Cc1cc(N(C)CCOCCC(=O)N[C@H](C(=O)N2C[C@@H](O)C[C@H]2C(=O)NCc2ccc(-c3scnc3C)cc2)C(C)(C)C)nc(Nc2ccc(NC(=O)Cc3ccccc3)cc2)n1 | inactive | inactive | – | inactive | inactive | inactive | inactive | Activity [25]: inactive; Activity [26]: inactive
3 | inactive | Active | Active | inactive | inactive | inactive | Dose-Dependent Effect | inactive | Dose-Dependent Effect | Dose-Dependent Effect | inactive | Tde | Active | Cc1cc(N(C)CCOCCC(=O)N[C@H](C(=O)N2C[C@H](O)C[C@H]2C(=O)NCc2ccc(-c3scnc3C)cc2)C(C)(C)C)nc(Nc2ccc(NC(=O)Cc3ccccc3)cc2)n1 | Active | Active | inactive | Active | Active | Active | Active | Kd [27]: > 100 µM; Activity [19]: inactive; Activity (OVCAR-5 [20]): inactive; Activity [22]: inactive; Ratio [23]: > 12.8
4 | – | – | – | – | – | – | – | – | – | – | – | – | – | Cc1cc(N(C)CCOCCOCCOCCOCCOCCC(=O)N[C@H](C(=O)N2C[C@@H](O)C[C@H]2C(=O)NCc2ccc(-c3scnc3C)cc2)C(C)(C)C)nc(Nc2ccc(NC(=O)Cc3ccccc3)cc2)n1 | inactive | inactive | – | inactive | inactive | inactive | inactive | Activity [25]: inactive; Activity [26]: inactive
